Experimental data published in ChEMBL document CHEMBL2390884, “Design, synthesis and antiproliferative activity studies of novel 1,2,3-triazole-dithiocarbamate-urea hybrids” (Eur J Med Chem, 2013).
The source made the active and inactive calls. No cut-off for these calls is given here.

How the values were obtained:
MGC-803 [1] = assay: Induction of apoptosis in human MGC803 cells assessed as nuclear shrinkage at 0.25 to 1 uM after 12 hrs by Hoechst 33258 staining-based fluorescence microscopy; assay type: functional, cell-based
In short: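 MGC-803 cells seeded at 8×10^3 cells/well, treated 12 h at 0, 0.25, 0.5 or 1.0 µmol/L; cells collected, fixed, stained 20 min with Hoechst 33258, washed with PBS; nuclear shrinkage, chromatin condensation, intense fluorescence and fragmentation scored by fluorescence microscopy.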

[2] = Cytotoxicity against human EC9706 cells after 72 hrs by MTT assay; assay type: functional, cell-based; conditions: EC9706, 72 h
MGC-803 [3] = assay: Cell cycle arrest in human MGC803 cells assessed as reduction in S phase accumulation after 12 to 24 hrs by propidium iodide staining-based flow cytometry; assay type: functional
In short: (§1)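 Exponentially growing MGC-803 cells (5×10^5) treated at 0, 0.25, 0.5 or 1.0 µmol/L for 12 or 24 h; cells collected, fixed in ice-cold 70% ethanol, treated with buffer containing RNAse A and 0.1% Triton X-100, stained with PI; DNA content analysed by flow cytometry to give percentages of cells in G1, S and G2/M phases.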

MGC-803 [4] = assay: Cell cycle arrest in human MGC803 cells assessed as accumulation at G2/M phase after 12 to 24 hrs by propidium iodide staining-based flow cytometry; assay type: functional; in short: as §1
MGC-803 [5] = assay: Cell cycle arrest in human MGC803 cells assessed as accumulation at G2/M phase at 0.5 uM after 24 hrs by propidium iodide staining-based flow cytometry; assay type: functional; in short: as §1
MGC-803 [6] = assay: Cell cycle arrest in human MGC803 cells assessed as accumulation at G2/M phase at 1 uM after 12 hrs by propidium iodide staining-based flow cytometry; assay type: functional; in short: as §1
MGC-803 [7] = assay: Cell cycle arrest in human MGC803 cells assessed as accumulation at S phase at 0.25 uM after 12 hrs by propidium iodide staining-based flow cytometry; assay type: functional; in short: as §1
MGC-803 [8] = assay: Cell cycle arrest in human MGC803 cells assessed as accumulation at G0/G1 phase at 1 uM after 24 hrs by propidium iodide staining-based flow cytometry; assay type: functional; in short: as §1
MGC-803 [9] = assay: Cell cycle arrest in human MGC803 cells assessed as accumulation at G0/G1 phase at 0.25 uM after 24 hrs by propidium iodide staining-based flow cytometry; assay type: functional; in short: as §1
MGC-803 [10] = assay: Cell cycle arrest in human MGC803 cells assessed as accumulation at G0/G1 phase at 0.25 uM after 12 hrs by propidium iodide staining-based flow cytometry; assay type: functional; in short: as §1
MGC-803 [11] = assay: Induction of apoptosis in human MGC803 cells assessed as early apoptotic cells at 1 uM after 12 hrs by AnnexinV-FITC/propidium iodide staining-based flow cytometry (reference value: 2.8 %); assay type: functional
MGC-803 [12] = assay: Induction of apoptosis in human MGC803 cells assessed as early apoptotic cells at 0.25 uM after 12 hrs by AnnexinV-FITC/propidium iodide staining-based flow cytometry (reference value: 2.8 %); assay type: functional
MGC-803 [13] = assay: Induction of apoptosis in human MGC803 cells assessed as viable cells at 1 uM after 12 hrs by AnnexinV-FITC/propidium iodide staining-based flow cytometry (reference value: 91.9 %); assay type: functional; conditions: MGC-803, 12 h, read-out: Activity

In the case of CC(C)NC(=O)N1CCN(C(=S)SCc2cn(Cc3ccc(F)cc3)nn2)CC1, the Activity (MGC-803 [1]) is reported as “Active”, the IC50 [2] is reported as 12.2 µM and the Activity (MGC-803 [3]) is reported as “Dose-dependent effect”. For the same molecule, the Activity (MGC-803 [4]) was “Dose-dependent effect”, the Activity (MGC-803 [5]) was 69.88% and the Activity (MGC-803 [6]) was 68.68%. For the same molecule, the Activity (MGC-803 [7]) was 40.91%, the Activity (MGC-803 [8]) was 2.32% and the Activity (MGC-803 [9]) was 13.78%. For the same molecule, the Activity (MGC-803 [10]) was 37.35%, the Activity (MGC-803 [11]) was 31.4% and the Activity (MGC-803 [12]) was 9.2%. It also gave a viability at 1 µM (MGC-803 [13]) of 65%.
